Key:
Melanocortin receptor 4 [1] = molecular target: T1, Melanocortin receptor 4 (Homo sapiens, UniProt P32245); test: Displacement of [125]NDPMSH from human MC4 receptor expressed in HEK293 cells; assay type: cell-based
Melanocortin receptor 4 [2] = molecular target: T1, Melanocortin receptor 4; test: Antagonist activity at MC4 receptor assessed as inhibition of alpha-MSH-stimulated cAMP production; assay type: functional
Melanocortin receptor 4 [3] = molecular target: T1, Melanocortin receptor 4; test: Agonist activity at MC4 receptor by cAMP assay; assay type: functional
[4] = Absolute bioavailability in rat at 10 mg/kg, po; assay type: ADME, organism-based; conditions: in vivo
Procedure, shortened: (§1)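 Rats dosed orally at 10 mg/kg. Cmax and AUC are plasma values. Absolute bioavailability is referenced to a separate intravenous 5 mg/kg dose.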

[5] = Plasma clearance in rat at 5 mg/kg, iv; assay type: ADME, organism-based; design: dose 5 mg/kg, route intravenous
Procedure, shortened: (§2)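 Single intravenous injection at 5 mg/kg in rats. Clearance, volume of distribution and half-life are derived from plasma concentrations.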

[6] = Cmax in rat at 10 mg/kg, po; assay type: ADME, organism-based; design: dose 10 mg/kg, route oral; conditions: in vivo; procedure, shortened: as §1
[7] = Half life in rat at 5 mg/kg, iv; assay type: ADME, organism-based; design: dose 5 mg/kg, route intravenous; conditions: in vivo; procedure, shortened: as §2
[8] = Volume of distribution in rat at 5 mg/kg, iv; assay type: ADME, organism-based; design: dose 5 mg/kg, route intravenous; conditions: in vivo; procedure, shortened: as §2
Rattus norvegicus = test: AUC in rat at 10 mg/kg, po; assay type: ADME, organism-based, Plasma; design: dose 10 mg/kg, route oral; conditions: in vivo; procedure, shortened: as §1

T1 sequence (P32245 whole entry): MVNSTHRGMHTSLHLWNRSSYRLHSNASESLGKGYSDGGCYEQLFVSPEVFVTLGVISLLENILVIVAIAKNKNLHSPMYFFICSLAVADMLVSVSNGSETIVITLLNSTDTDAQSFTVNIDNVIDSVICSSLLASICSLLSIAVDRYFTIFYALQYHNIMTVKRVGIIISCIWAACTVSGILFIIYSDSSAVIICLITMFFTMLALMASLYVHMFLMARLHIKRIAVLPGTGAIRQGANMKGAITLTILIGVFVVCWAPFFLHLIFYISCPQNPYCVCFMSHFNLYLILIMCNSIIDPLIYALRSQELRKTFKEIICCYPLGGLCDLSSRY

CCC(=O)N1CC[C@H](c2ccc(Cl)cc2)[C@H]1C(=O)N1CCN(c2ccc(C)cc2[C@@H](N)C(C)C)CC1
Ki (Melanocortin receptor 4 [1]): 62 nM

Cc1ccc(N2CCN(C(=O)[C@@H]3[C@@H](c4ccc(Cl)cc4)CCN3C(=O)C(C)(C)C)CC2)c([C@@H](N)C(C)C)c1
Ki (Melanocortin receptor 4 [1]): 79 nM

CC(=O)N1CC[C@@H](c2ccc(Cl)cc2)[C@@H]1C(=O)N1CCN(c2ccc(C)cc2[C@@H](N)C(C)C)CC1
Ki (Melanocortin receptor 4 [1]): 180 nM

COC(=O)N1CC[C@H](c2ccc(Cl)cc2)[C@@H]1C(=O)N1CCN(c2ccc(C)cc2[C@@H](N)C(C)C)CC1 (stereo in doubt; form 1)
IC50 (Melanocortin receptor 4 [2]): 720 nM
Ki (Melanocortin receptor 4 [1]): 17 nM

CCOC(=O)N1CC[C@H](c2ccc(Cl)cc2)[C@@H]1C(=O)N1CCN(c2ccc(F)cc2[C@@H](N)C(C)C)CC1
Ki (Melanocortin receptor 4 [1]): 74 nM

CC(C)C[C@H](N)c1cc(C(F)(F)F)ccc1N1CCN(C(=O)C2(Cc3ccc(Cl)cc3)COC(=O)N2)CC1 (some centres undefined)
Ki (Melanocortin receptor 4 [1]): 550 nM

Cc1ccc(N2CCN(C(=O)[C@H]3[C@@H](c4ccc(Cl)cc4)CCN3C(=O)N(C)C)CC2)c([C@@H](N)C(C)C)c1 (stereo in doubt; form 1)
IC50 (Melanocortin receptor 4 [2]): 190 nM
Ki (Melanocortin receptor 4 [1]): 7.4 nM

Cc1ccc(N2CCN(C(=O)[C@H]3[C@@H](c4ccc(Cl)cc4)CCN3S(C)(=O)=O)CC2)c([C@@H](N)C(C)C)c1
Ki (Melanocortin receptor 4 [1]): 40 nM

CCOC(=O)N1CC[C@H](c2ccc(Cl)cc2)[C@H]1C(=O)N1CCN(c2ccc(C)cc2[C@@H](N)C(C)C)CC1
Ki (Melanocortin receptor 4 [1]): 42 nM

Cc1ccc(N2CCN(C(=O)[C@@H]3[C@@H](c4ccc(Cl)cc4)CCN3C(=O)[C@H]3Cc4ccccc4CN3)CC2)c([C@@H](N)C(C)C)c1
EC50 (Melanocortin receptor 4 [3]): 15000 nM
Emax (Melanocortin receptor 4 [3]): 21%
Ki (Melanocortin receptor 4 [1]): 92 nM

CCCC(=O)N1CC[C@H](c2ccc(Cl)cc2)[C@H]1C(=O)N1CCN(c2ccc(C)cc2[C@@H](N)C(C)C)CC1
Ki (Melanocortin receptor 4 [1]): 52 nM

Cc1ccc(N2CCN(C(=O)[C@@H]3[C@@H](c4ccc(Cl)cc4)CCN3C(=O)OC(C)C)CC2)c([C@@H](N)C(C)C)c1
Ki (Melanocortin receptor 4 [1]): 68 nM

CC(C)C[C@H](N)c1cc(Cl)ccc1N1CCN(C(=O)C2NCCC2c2ccc(Cl)cc2)CC1 (some centres undefined)
Ki (Melanocortin receptor 4 [1]): 96 nM

CCOC(=O)N1CC[C@H](c2ccc(Cl)cc2)[C@@H]1C(=O)N1CCN(c2ccc(C)cc2[C@@H](N)C(C)C)CC1 (stereo in doubt; form 2)
Ki (Melanocortin receptor 4 [1]): 11 nM

Cc1ccc(N2CCN(C(=O)[C@H]3[C@@H](c4ccc(Cl)cc4)CCN3C(C)C)CC2)c([C@@H](N)C(C)C)c1
Ki (Melanocortin receptor 4 [1]): 110 nM

CC(C)C[C@H](N)c1cc(Cl)ccc1N1CCN(C(=O)[C@@H]2NCC[C@@H]2c2ccc(Cl)cc2Cl)CC1
IC50 (Melanocortin receptor 4 [2]): 1500 nM

CC(=O)N1CC[C@H](c2ccc(Cl)cc2)[C@@H]1C(=O)N1CCN(c2ccc(C)cc2[C@@H](N)C(C)C)CC1 (stereo in doubt; form 1)
Ki (Melanocortin receptor 4 [1]): 24 nM

CC(=O)N1CC[C@H](c2ccc(C)cc2)[C@@H]1C(=O)N1CCN(c2ccc(C)cc2[C@@H](N)C(C)C)CC1
Ki (Melanocortin receptor 4 [1]): 97 nM

CC(C)C[C@H](N)c1cc(C(F)(F)F)ccc1N1CCN(C(=O)C2NCCC2c2ccc(Cl)cc2)CC1 (some centres undefined)
Ki (Melanocortin receptor 4 [1]): 98 nM

CC(C)C[C@H](N)c1cc(C(F)(F)F)ccc1N1CCN(C(=O)C2NC(=O)CC2c2ccc(Cl)cc2)CC1 (some centres undefined)
Ki (Melanocortin receptor 4 [1]): 340 nM

CCOC(=O)N1CC[C@@H](c2ccc(Cl)cc2)[C@H]1C(=O)N1CCN(c2ccc(C)cc2[C@@H](N)C(C)C)CC1
Ki (Melanocortin receptor 4 [1]): 130 nM

Cc1ccc(N2CCN(C(=O)[C@H]3[C@@H](c4ccc(Cl)cc4)CCN3C(=O)N(C)C)CC2)c([C@@H](N)C(C)C)c1 (stereo in doubt; form 2)
bioavailability [4]: 7.2%
clearance [5]: 20 mL/min/kg
Cmax [6]: 35 ng/mL
IC50 (Melanocortin receptor 4 [2]): 93 nM
half-life [7]: 4.3 h
Vd [8]: 17.2 L/kg
Ki (Melanocortin receptor 4 [1]): 6.5 nM
AUC (Rattus norvegicus): 533 ng·h/mL

CC(=O)N1CC[C@H](c2ccc(Cl)cc2)[C@H]1C(=O)N1CCN(c2ccc(C)cc2[C@@H](N)C(C)C)CC1
Ki (Melanocortin receptor 4 [1]): 78 nM

CC(=O)N1CC[C@H](c2ccc(Cl)cc2)[C@@H]1C(=O)N1CCN(c2ccc(C)cc2[C@@H](N)C(C)C)CC1 (stereo in doubt; form 2)
IC50 (Melanocortin receptor 4 [2]): 520 nM
Ki (Melanocortin receptor 4 [1]): 11 nM

CCOC(=O)N1CC[C@H](c2ccc(Cl)cc2)[C@@H]1C(=O)N1CCN(c2ccccc2[C@@H](N)C(C)C)CC1
Ki (Melanocortin receptor 4 [1]): 94 nM

CCOC(=O)N1CC[C@H](c2ccc(Cl)cc2)[C@@H]1C(=O)N1CCN(c2ccc(C)cc2[C@@H](N)C(C)C)CC1 (stereo in doubt; form 1)
IC50 (Melanocortin receptor 4 [2]): 640 nM
Ki (Melanocortin receptor 4 [1]): 16 nM

Cc1ccc(N2CCN(C(=O)[C@H]3[C@@H](c4ccc(Cl)cc4)CCN3C(=O)[C@H]3Cc4ccccc4CN3)CC2)c([C@@H](N)C(C)C)c1
EC50 (Melanocortin receptor 4 [3]): 3500 nM
Emax (Melanocortin receptor 4 [3]): 44%
Ki (Melanocortin receptor 4 [1]): 1.1 nM

Cc1ccc(N2CCN(C(=O)[C@H]3[C@@H](c4ccc(Cl)cc4)CCN3C(=O)OC(C)C)CC2)c([C@@H](N)C(C)C)c1
Ki (Melanocortin receptor 4 [1]): 12 nM

Cc1ccc(N2CCN(C(=O)C3NCCC3c3ccc(Cl)cc3)CC2)c([C@@H](N)C(C)C)c1 (some centres undefined)
Ki (Melanocortin receptor 4 [1]): 56 nM

Cc1ccc(N2CCN(C(=O)[C@@H]3[C@H](c4ccc(Cl)cc4)CCN3C(=O)N(C)C)CC2)c([C@@H](N)C(C)C)c1
Ki (Melanocortin receptor 4 [1]): 190 nM

CC(=O)N1CC[C@@H](c2ccc(Cl)cc2)[C@H]1C(=O)N1CCN(c2ccc(C)cc2[C@@H](N)C(C)C)CC1
Ki (Melanocortin receptor 4 [1]): 120 nM

CCOC(=O)N1CC[C@H](c2ccc(Cl)cc2)[C@@H]1C(=O)N1CCN(c2ccc(Cl)cc2[C@@H](N)C(C)C)CC1
Ki (Melanocortin receptor 4 [1]): 18 nM

Cc1ccc(N2CCN(C(=O)[C@@H]3[C@@H](c4ccc(Cl)cc4)CCN3C(=O)C3CCC3)CC2)c([C@@H](N)C(C)C)c1
Ki (Melanocortin receptor 4 [1]): 55 nM

COc1ccc([C@H]2CCN(C(C)=O)[C@H]2C(=O)N2CCN(c3ccc(C)cc3[C@@H](N)C(C)C)CC2)cc1
Ki (Melanocortin receptor 4 [1]): 45 nM

CC(=O)N1CC[C@H](c2ccccc2)[C@@H]1C(=O)N1CCN(c2ccc(C)cc2[C@@H](N)C(C)C)CC1
Ki (Melanocortin receptor 4 [1]): 1800 nM

COC(=O)N1CC[C@H](c2ccc(Cl)cc2)[C@H]1C(=O)N1CCN(c2ccc(C)cc2[C@@H](N)C(C)C)CC1
Ki (Melanocortin receptor 4 [1]): 59 nM

COC(=O)N1CC[C@@H](c2ccc(Cl)cc2)[C@H]1C(=O)N1CCN(c2ccc(C)cc2[C@@H](N)C(C)C)CC1
Ki (Melanocortin receptor 4 [1]): 53 nM

CC(C)[C@H](N)c1cccc(F)c1N1CCN(C(=O)C2NCCC2c2ccc(Cl)cc2Cl)CC1 (some centres undefined)
Ki (Melanocortin receptor 4 [1]): 560 nM

Cc1ccc(N2CCN(C(=O)[C@H]3[C@@H](c4ccc(Cl)cc4)CCN3C)CC2)c([C@@H](N)C(C)C)c1
Ki (Melanocortin receptor 4 [1]): 160 nM

CC(=O)N1CC[C@H](c2ccc(C(F)(F)F)cc2)[C@@H]1C(=O)N1CCN(c2ccc(C)cc2[C@@H](N)C(C)C)CC1
Ki (Melanocortin receptor 4 [1]): 54 nM

CC(C)[C@H](N)c1cccc(F)c1N1CCN(C(=O)[C@@H]2NCC[C@@H]2c2ccc(Cl)cc2)CC1
IC50 (Melanocortin receptor 4 [2]): 960 nM

CC(C)[C@H](N)c1cccc(F)c1N1CCN(C(=O)C2NCCC2c2ccc(Cl)cc2)CC1 (some centres undefined)
Ki (Melanocortin receptor 4 [1]): 110 nM

COC(=O)N1CC[C@H](c2ccc(Cl)cc2)[C@@H]1C(=O)N1CCN(c2ccc(C)cc2[C@@H](N)C(C)C)CC1 (stereo in doubt; form 2)
Ki (Melanocortin receptor 4 [1]): 18 nM

CC(=O)N1CC[C@H](c2ccc(F)cc2)[C@@H]1C(=O)N1CCN(c2ccc(C)cc2[C@@H](N)C(C)C)CC1
Ki (Melanocortin receptor 4 [1]): 330 nM

Cc1ccc(N2CCN(C(=O)[C@H]3[C@@H](c4ccc(Cl)cc4)CCN3C(=O)C(C)(C)C)CC2)c([C@@H](N)C(C)C)c1
Ki (Melanocortin receptor 4 [1]): 7.2 nM

CC(C)C[C@H](N)c1cc(Cl)ccc1N1CCN(C(=O)C2NCCC2c2ccc(Cl)cc2Cl)CC1 (some centres undefined)
Ki (Melanocortin receptor 4 [1]): 190 nM

CC(C)C[C@H](N)c1cc(C(F)(F)F)ccc1N1CCN(C(=O)[C@@H]2NCC[C@@H]2c2ccc(Cl)cc2)CC1
IC50 (Melanocortin receptor 4 [2]): 2400 nM

Cc1ccc(N2CCN(C(=O)[C@@H]3NCC[C@@H]3c3ccc(Cl)cc3)CC2)c([C@@H](N)C(C)C)c1
IC50 (Melanocortin receptor 4 [2]): 310 nM
Ki (Melanocortin receptor 4 [1]): 52 nM

Source: ChEMBL document CHEMBL1141529, “Design and synthesis of 3-arylpyrrolidine-2-carboxamide derivatives as melanocortin-4 receptor ligands” (Bioorg Med Chem Lett, 2008)
